Read-outs that look alike come from different tables or passages of the source.
Assays:
[1] = tested on: mouse colonic crypt cultures (WT); test: Total GLP-1 release from primary colonic crypt cultures, WT mice; format: cell-based; details: 1 μM ligand, 2 h, relative to basal (vehicle)
Procedure, shortened: (§1)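 Colonic crypts from male C57BL/6 littermates were collagenase-digested and seeded on Matrigel. […] Next day, cells were exposed to ligands for 2 h at 37 °C, in triplicate, in standard solution with 0.1% fatty-acid-free BSA and 10 mM glucose. Synthetic ligands were in DMSO; ALA was BSA-complexed at 6:1 molar. Total GLP-1 was measured by electrochemiluminescent immunoassay, expressed as fold over vehicle basal.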

[2] = target: T1, human GPR40 (Homo sapiens, UniProt O14842); format: binding
[3] = phase-II studies, cited from earlier work
[4] = target: T1, human GPR40; test: IP turnover assay in transiently transfected COS-7 cells; format: cell-based; details: for Emax: COS-7, read-out: IP3 (in vitro) Emax
[5] = PK experiments; details: mouse, in vivo, po, 30 mg/kg
[6] = tested on: plasma GLP-1; test: Plasma total GLP-1 after oral gavage in fasted mice; format: in vivo, mouse; details: 30 mg/kg oral, 30 min, overnight fasted mice; vehicle about 5 pmol/L
[7] = tested on: plasma GIP; test: Plasma GIP after oral gavage in fasted mice; format: in vivo, mouse; details: 30 mg/kg oral, 30 min, overnight fasted mice
[8] = tested on: mouse colonic crypt cultures GPR40 (−/−); test: Total GLP-1 release from primary colonic crypt cultures, Gpr40 KO mice; format: cell-based; details: 1 μM ligand, 2 h, relative to basal (vehicle)
Procedure, shortened: as §1

[9] = target: T1, human GPR40; test: cAMP accumulation assay in transiently transfected COS-7 cells; format: cell-based; details: for Stimulation of cAMP accumulation (in words): COS-7 transfected with GPR40
[10] = target: T1, human GPR40; format: binding; remark: listed apart in the source

T1 sequence (O14842 whole entry): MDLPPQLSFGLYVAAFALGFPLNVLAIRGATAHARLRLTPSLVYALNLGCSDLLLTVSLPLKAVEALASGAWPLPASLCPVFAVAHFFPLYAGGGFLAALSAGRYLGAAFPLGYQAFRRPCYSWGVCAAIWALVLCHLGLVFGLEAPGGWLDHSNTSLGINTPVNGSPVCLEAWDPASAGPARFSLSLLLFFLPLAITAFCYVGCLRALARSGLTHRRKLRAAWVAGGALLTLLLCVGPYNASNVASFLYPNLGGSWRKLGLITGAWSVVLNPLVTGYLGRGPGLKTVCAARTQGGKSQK

Binding (in vitro) [3H]L358: positive or negative competitive binding [2]	Emax [4] [%]	Cmax [5] [µM]	Binding (in vitro) [3H]AM-1638: positive or negative competitive binding [10]	IC50 [2] [µM]	EC50 [4] [µM]	cAMP potency, fold lower than the potency for IP-accumulation ([9]; cAMP EC50 versus IP EC50) [fold]	IC50 [10] [µM]	EC50 [9] [µM]	SMILES	tGLP-1 (ex vivo) release, WT [1] [fold change]	Effect on HbA1c ([3]; without signs of hypoglycemia)	Effect on plasma GLP-1 [3]	Plasma GLP-1, median of all experiments [6] [pmol/L]	Significance of plasma GIP increase (in words) [7]	tGLP-1 (ex vivo) release, GPR40 (−/−) [8] [fold change]	Stimulation of cAMP accumulation (in words) [9]	Plasma GIP, median of all experiments ([7]; vehicle 53 pmol/L) [pmol/L]
(pos)	98 ± 4	2	(neg)	–	–	–	–	–	Cc1cc(OCCCS(C)(=O)=O)cc(C)c1-c1cccc(COc2ccc3c(c2)OC[C@H]3CC(=O)O)c1 [TAK-875, fasiglifam]	1.5 ± 0.08	decreased HbA1c as efficiently as sulfonylurea	no effect	10.8	only increased plasma GIP significantly in one of the three experiments	1.1 ± 0.12	no or very limited stimulation of cAMP production	–
–	–	–	–	–	–	–	–	–	CC(C)c1noc(C2CCN(c3ncnc(Nc4ccc(S(C)(=O)=O)cc4F)c3[N+](=O)[O-])CC2)n1 [AR231453]	4.7 ± 0.3	–	–	–	–	–	–	–
(neg)	170 ± 14	11	(pos)	0.026	0.0251	7	0.029	–	COc1ccc(F)c(-c2ccc(COc3cccc([C@@H](CC(=O)O)C4CC4)c3)cc2C2=CCCC2(C)C)c1 [AM-1638]	3.0 ± 0.54	–	–	29	–	1.1 ± 0.07	stimulated cAMP accumulation robustly	383
–	56 ± 6	–	–	–	12	–	–	> 1000	CC/C=C\C/C=C\C/C=C\C/C=C\C/C=C\C/C=C\CCC(=O)O [DHA, docosahexaenoic acid]	–	–	–	–	–	–	not able to stimulate cAMP accumulation meaningfully	–
